Target: TopBP1 (Homo sapiens, UniProt Q92547)
Type: biochemical
In short: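 E. coli BL21-expressed (0.1 mM IPTG) TopBP1-BRCT7/8, GST cleaved off with PreScission, 2 μg preincubated with compound in NETN-A (50 mM NaCl, 1 mM EDTA, 20 mM Tris, 0.5% NP-40), 3 h, 4°C, rotating. Then 2 μg biotin-pS1159 peptide (non-phospho peptide control; streptavidin-Sepharose) or GST-p53-DBD (GST control; glutathione-Sepharose) added, 3 h, 4°C. Six NETN-B washes; SDS-PAGE, anti-TopBP1 immunoblot.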

Sequence of TopBP1 (Q92547 1264-1493 limits assumed): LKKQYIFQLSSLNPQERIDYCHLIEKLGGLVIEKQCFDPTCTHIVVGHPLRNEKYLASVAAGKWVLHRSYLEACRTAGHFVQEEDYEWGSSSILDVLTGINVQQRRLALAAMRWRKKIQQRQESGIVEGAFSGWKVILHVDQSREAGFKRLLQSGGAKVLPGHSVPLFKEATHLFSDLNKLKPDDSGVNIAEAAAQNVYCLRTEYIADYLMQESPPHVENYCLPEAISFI

SMILES: O=C(O)CN(CC(=O)O)Cc1cc2c(cc1O)Oc1cc(O)c(CN(CC(=O)O)CC(=O)O)cc1C21OC(=O)c2ccccc21 [calcein]
- Pulldown competition with purified proteins: biotin-pS1159 peptide streptavidin: submicromolar
